This note sets out measurements from PubChem BioAssay.

Test [1] in a line: inhibitors of TNFa-induced NFkB p65 translocation, primary screen, imaging, HUVEC, MLSMR starter and 10KST1 sets (AID 438;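 active means inhibition above 20% together with a positive visual image hit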;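 further: compound added about 3h40 before a 20 min TNFalpha stimulation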;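 on inhibition: signal is the nuclear over cytoplasmic p65 intensity ratio per well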). To be noted: HUVEC TNFa-induced p65 nuclear translocation; cell count: measured here: nuclei count (cytotoxicity indicator), at 2.08 µM; inhibition: at 2 µM, stronger effect = higher value, 0% TNFa-plus-vehicle, 100% no-TNFa wells.
Test [2] in a line: inhibitors of mutant huntingtin aggregation, primary screen, imaging, exon1htt(103Q)mCFP cells, high-content imaging (AID 483;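 active means visual image review flags a hit and inhibition of aggregation exceeds 20%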;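 further: compound exposure lasted 3 days before fixation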;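 on nuclei count: percent of the per-plate median nuclei count of sample wells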). The settings on record: exon1htt(103Q)mCFP cell line, aggregate imaging, at 2 µM; inhibition of aggregation: stronger effect = higher value; nuclei count: measured here: cell count, toxicity.
Test [3] can be described thus: inhibitors of E-selectin induction by TNFa, primary screen, imaging, HUVEC, immunofluorescence, MLSMR starter and 10KST1 sets (AID 487;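 active means visually confirmed hit in the image check and inhibition above 20%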;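 on inhibition: signal is fraction of cell area covered by stained E-selectin grains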;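 on nuclei count: 100% = median nuclei count of all wells on the same plate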). To be noted: HUVEC TNFalpha-induced E-selectin immunofluorescence imaging, at 2 µM; inhibition: stronger effect = higher value; nuclei count: measured here: cell number, toxicity.
The target of test [4] is Voltage-gated potassium channel subunit beta-2 (Rattus norvegicus) (UniProt P62483). Kind of test: KvBeta enzyme negative modulators, primary screen, biochemical, NADPH fluorescence (AID 622).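 Further: slope of raw intensity against log time taken from 70 to 1610 s.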 To be noted: recombinant KvBeta, 4-cyanobenzaldehyde reduction, at 10 µM, stronger effect = higher value.
Test [5] has the same target. The test can be described thus: KvBeta positive modulators, primary screen, biochemical, NADPH fluorescence (AID 623;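 active means NADPH fluorescence slope more negative than the mean of all samples by about 3 SD, 99.7% confidence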;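 further: fluorescence intensity change per second fitted from 20 to 320 s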). To be noted: Recombinant KvBeta, NADPH fluorescence decrease slope, 10 min; at 10 µM; stronger effect = lower value.
For test [6], the target named is Muscarinic acetylcholine receptor M4 (Homo sapiens) (UniProt P08173). The test can be described thus: compounds altering M4/GIRK thallium flux, either direction, primary screen, M4 allosteric agonist project, cell-based, HEK293 M4/GIRK, BTC-AM (AID 625;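 active means fluorescence slope after compound addition differing from the mean of all tested samples at 99.7% confidence, mostly higher but some lower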;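 further: thallium influx through GIRK channels coupled to M4 in HEK293 cells with BTC-AM dye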). The settings on record: at 10 µM, actives lie on both sides. The gist of the method:
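assay system = HEK293 cells with M4 receptor and GIRK channels | medium = pH 7.3 thallium assay buffer | doses = 10 µM final, single point | timing = cells overnight at 37 °C, BTC-AM loading 1 h, reads 2 min total | signal = BTC-AM fluorescence, 1 Hz kinetic reads | read-out = post-addition slope, 15–24 s, of baseline-normalized fluorescence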

Test [7] is described as follows: inhibitors of Sendai virus-induced IRF3 signaling, primary screen, TLR/RLR signaling modifier project, cell-based, Sendai virus stimulus, luciferase, 10K MLSCN set (AID 602276;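 active means inhibition at or above 50% at 10 µM; inactive means inhibition below 50%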;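 further: firefly luciferase from ISG56 promoter only with Renilla not read in this screen; 0% = Sendai virus plus DMSO and 100% = medium plus DMSO without virus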). To be noted: HEK293 RL24 IRF3 luciferase reporter, at 10 µM, stronger effect = higher value.
The nature of test [8]: inhibitors of poly I:C-induced TLR3 signaling, primary screen, cell-based, poly I:C stimulus, luciferase, 10K MLSCN set (AID 602277;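 active means inhibition of the reporter signal at or above 50%; inactive means inhibition below 50%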). To be noted: HEK293-TLR3 RL24 IRF3 luciferase reporter, at 10 µM, stronger effect = higher value.

Activity calls are given as the source filed them.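 How the source made its calls, unless noted: active means fluorescence slope higher than the sample average by over 3 SD (cut at about -0.22 in these data, passing the limit was not always enough); inactive means the rest.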

Muscarinic acetylcholine receptor M4 (Homo sapiens), sequence (P08173 whole entry, looked up): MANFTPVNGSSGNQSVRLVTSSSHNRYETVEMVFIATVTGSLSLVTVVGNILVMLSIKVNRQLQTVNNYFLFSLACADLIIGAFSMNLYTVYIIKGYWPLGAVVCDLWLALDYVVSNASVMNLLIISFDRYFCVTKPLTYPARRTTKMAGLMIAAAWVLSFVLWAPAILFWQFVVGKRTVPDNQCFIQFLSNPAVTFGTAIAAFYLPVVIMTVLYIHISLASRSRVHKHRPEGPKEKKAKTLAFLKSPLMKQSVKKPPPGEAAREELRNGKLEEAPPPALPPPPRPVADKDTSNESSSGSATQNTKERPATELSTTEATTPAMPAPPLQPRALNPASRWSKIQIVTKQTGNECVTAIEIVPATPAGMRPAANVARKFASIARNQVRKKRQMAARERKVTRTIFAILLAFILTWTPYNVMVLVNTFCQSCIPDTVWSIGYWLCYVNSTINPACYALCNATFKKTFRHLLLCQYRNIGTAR
Voltage-gated potassium channel subunit beta-2 (Rattus norvegicus), sequence (P62483 whole entry, looked up): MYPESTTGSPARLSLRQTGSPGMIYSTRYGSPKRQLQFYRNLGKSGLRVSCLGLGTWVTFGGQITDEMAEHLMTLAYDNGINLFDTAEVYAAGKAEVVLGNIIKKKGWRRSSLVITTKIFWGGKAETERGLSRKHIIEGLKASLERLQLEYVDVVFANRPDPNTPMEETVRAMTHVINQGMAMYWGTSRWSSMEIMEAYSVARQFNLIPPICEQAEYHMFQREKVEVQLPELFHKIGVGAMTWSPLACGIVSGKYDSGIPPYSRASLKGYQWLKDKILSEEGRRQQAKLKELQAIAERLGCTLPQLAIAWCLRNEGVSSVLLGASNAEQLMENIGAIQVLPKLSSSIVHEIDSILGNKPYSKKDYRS

For orientation: inhibition means the change of the read-out against control, counted positive when it falls. For the compound `COC(=O)c1ccccc1NC(=O)CSc1nnnn1C1CCCCC1`, the cell count in test [1] is 309. Also, the inhibition in test [1] was -3.7% (inactive); in test [3], -39.4% (inactive); in test [7], 3.68% (inactive); in test [8], 20.1% (inactive). Moreover, the inhibition of aggregation in test [2] is -19.4% (inactive). Besides, the results for the nuclei count in test [2] and in test [3] were 108% and 81.2%, respectively. Besides, the fluorescence slope was -0.545 (inactive) in test [4] and 0.00503 (inactive) in test [6]. Moreover, the NADPH fluorescence slope in test [5] was -3.8e-05 (inactive).
For `O=C(OCC(=O)c1c[nH]c2ccccc12)C1=COCCO1`, the cell count in test [1] stood at 579. For the same compound, the inhibition in test [1] is -6.9% (inactive); in test [3], -1% (inactive); in test [7], -19.9% (inactive); in test [8] it was -100% (inactive). Moreover, the inhibition of aggregation in test [2] was -9.2% (inactive). Further, the nuclei count is 100% in test [2] and 69.3% in test [3]. Also, the fluorescence slope in test [4] is -0.271 (inactive); in test [6], 0.00653 (inactive). In addition, the NADPH fluorescence slope in test [5] is -5.8e-05 (inactive).
Turning to `CCOC(=O)c1cccc(NC(=O)CSc2nnc(-c3ccoc3C)n2CCOC)c1`, the cell count in test [1] came out at 553. In addition, the inhibition was -9.5% (inactive) in test [1], -140% (inactive) in test [3], 18.8% (inactive) in test [7] and 27.2% (inactive) in test [8]. The inhibition of aggregation in test [2] is 1% (inactive). The nuclei count in test [2] is 89.7%; in test [3] it was 133%. The figures for the fluorescence slope in test [4] and in test [6] were -0.577 (inactive) and 0.00584 (inactive), respectively. In addition, the NADPH fluorescence slope in test [5] was 7.3e-06 (inactive).
In the case of `COCCn1cc(C(=O)NCCCN2CCC(C)CC2)c2c3ccccc3n(C)c2c1=O`, the cell count in test [1] was 493. In addition, the inhibition in test [1] was 2.1% (inactive); in test [3], -38.5% (inactive); in test [7], 0.372% (inactive); in test [8], 16.6% (inactive). Also, the inhibition of aggregation in test [2] was -2.6% (inactive). The nuclei count in test [2] came to 110%; in test [3], 115%. Besides, the fluorescence slope in test [4] is -0.562 (inactive); in test [6], 0.00626 (inactive). Moreover, the NADPH fluorescence slope in test [5] is -5.2e-05 (inactive).
For the compound `Cc1cc(C)c2cc(CN(CC3CCCO3)C(=O)NC3CCCCC3)c(=O)[nH]c2c1` (centres undefined), the cell count in test [1] turned out to be 598. Further, the inhibition is -21% (inactive) in test [1], -28.1% (inactive) in test [3], 16.7% (inactive) in test [7] and 17.3% (inactive) in test [8]. Besides, in test [2], the inhibition of aggregation was -17.9% (inactive). The nuclei count worked out at 109% in test [2] and 94% in test [3]. In addition, the fluorescence slope was -0.567 (inactive) in test [4] and 0.0057 (inactive) in test [6]. The NADPH fluorescence slope in test [5] is -5.6e-05 (inactive).
In the case of `C[N+]1=C2CCCCCN2C(O)(c2ccccc2)C1` (centres undefined), the cell count in test [1] came to 546. Further, the inhibition in test [1] is -3% (inactive); in test [3] it was -1.4% (inactive); in test [7], 12.5% (inactive); in test [8], 17.2% (inactive). Moreover, the inhibition of aggregation in test [2] is 6.3% (inactive). The nuclei count in test [2] was 110%; in test [3], 130%. The fluorescence slope in test [4] was -0.56 (inactive); in test [6], 0.00533 (inactive). In test [5], the NADPH fluorescence slope is -3.1e-05 (inactive).
With `COCCN(CC(=O)NC1CCCCC1)C(=O)CSc1nc2ccccc2o1`, the cell count in test [1] turned out to be 666. Further, the inhibition is 12.1% (inactive) in test [1], -28.2% (inactive) in test [3], 2.87% (inactive) in test [7] and 18.7% (inactive) in test [8]. In addition, the inhibition of aggregation in test [2] was 3.4% (inactive). Besides, the results for the nuclei count in test [2] and in test [3] were 105% and 120%, respectively. Besides, the fluorescence slope is -0.469 (inactive) in test [4] and 0.00558 (inactive) in test [6]. Besides, in test [5], the NADPH fluorescence slope is 2.1e-05 (inactive).
For the compound `CCCc1cc(=O)n2[nH]cnc2n1`, the cell count in test [1] was 285. For the same compound, the inhibition in test [1] is 11.4% (inactive); in test [3], -11.2% (inactive); in test [7], 11% (inactive); in test [8] it was 19.9% (inactive). Moreover, the inhibition of aggregation in test [2] was -16% (inactive). For the same compound, the nuclei count in test [2] came out at 80%; in test [3], 101%. Also, the fluorescence slope in test [4] was -0.285 (inactive); in test [6], 0.00663 (inactive). Also, the NADPH fluorescence slope in test [5] was -1.5e-05 (inactive).
On to `NC(=O)c1c(-c2ccccc2)oc2ccc(O)cc12`, for which, in test [1], the cell count came out at 380. Besides, the inhibition is -4.7% (inactive) in test [1], -104% (inactive) in test [3], -8.7% (inactive) in test [7] and -13.7% (inactive) in test [8]. Moreover, in test [2], the inhibition of aggregation is 11.1% (inactive). Moreover, the nuclei count in test [2] worked out at 103%; in test [3], 92.8%. Besides, the values for the fluorescence slope in test [4] and in test [6] were -0.532 (inactive) and 0.00463 (inactive), respectively. The NADPH fluorescence slope in test [5] is -1.2e-05 (inactive).
